Results gathered from unrelated publications.
Each line is one published result; the experiments were not run side by side.
Target: Serine/threonine-protein kinase WNK4 (WNK4, Homo sapiens, UniProt Q96J92)

For `Cc1nc(Cc2cccc(C(F)(F)F)c2)sc1-c1ccc(C(N)=O)nc1`, the remaining binding was 100% (cell-free assay; competition with immobilised ligand; 1 µM).
With `CNC(=O)[C@@H]1CC[C@@H](n2c(-c3ccc4cnccc4c3)nc3ccc(C(=O)NCc4cccc(C(N)=O)c4)cc32)C1` the remaining binding was 100% (binding; competition with immobilised ligand; 1 µM).
With `CN(C)c1nccc(-c2cnn3ncccc23)n1` the remaining binding was 59% (binding; 1 µM).
`O=C(NCC1CCOCC1)c1n[nH]cc1NC(=O)c1c(F)cccc1F` gave a remaining binding of 86% (binding; competition with immobilised ligand; 1 µM).
For `O=C(Nc1cccnn1)N1CC(C/C=C/c2cncc(Oc3ccc(C(F)(F)F)cn3)n2)C1`, the remaining binding was 0% (cell-free assay; competition with immobilised ligand; 1 µM).
With `COc1ncc2cc3ccccc3nc2c1C#N` the remaining binding was 80% (cell-free assay; competition with immobilised ligand; 5 µM).
`N[C@@H]1CCN(c2nccc(-c3cnn4ncccc34)n2)C1` has a remaining binding of 100% (binding; 1 µM).
The remaining binding of `O=C(c1ccc(Nc2nccc(-c3cc4ccccc4s3)n2)cc1)N1CCC(N2CCCC2)CC1` is reported as 92% (binding; competition with immobilised ligand; 1 µM).
For `Cc1nc(N2CC[C@@H](O)C2)ncc1-c1cc(C(F)(F)F)cc2[nH]ncc12`, the remaining binding was 95% (binding; competition with immobilised ligand; 1 µM).
The remaining binding of `CN(CCCC(F)(F)F)c1nccc(-c2cnn3ncccc23)n1` is reported as 91% (binding; 1 µM).
`COc1cnc(Nc2cccc(S(N)(=O)=O)c2)nc1N1CCN(c2ccccc2)CC1` gave a remaining binding of 82% (binding; competition with immobilised ligand; 1 µM).
With `NS(=O)(=O)c1cc(NC(=O)C2(c3ccccc3Cl)CC2)ccc1Oc1cccc(Cl)c1` the remaining binding was 81% (cell-free assay; competition with immobilised ligand; 1 µM).
For `COc1ccnn2ncc(-c3ccnc(N(C)C)n3)c12`, the remaining binding was 100% (binding; 1 µM).
`O=C(NCCCN1CCOCC1)c1ccc(Nc2ncc(Cl)c(-c3ccc(Cl)s3)n2)cc1` gave a remaining binding of 99% (binding; competition with immobilised ligand; 1 µM).
With `C[C@@H]1CCN(c2nccc(-c3cnn4ncccc34)n2)C1` the remaining binding was 100% (binding; 1 µM).
`O=C(c1ccc(Nc2ncc(Cl)c(-c3cc4ccccc4s3)n2)cc1)N1CCC(N2CCCC2)CC1` has a remaining binding of 86% (binding; competition with immobilised ligand; 1 µM).
`COc1cccc(CNC(=O)c2nc3scc(COCc4ccc(C(=O)O)cc4)c3c(=O)[nH]2)c1` gave a remaining binding of 100% (cell-free assay; competition with immobilised ligand; 1 µM).
For `c1cncc(-c2cccc(Nc3nccc(NC4CCCCC4)n3)c2)c1`, the remaining binding was 100% (binding; competition with immobilised ligand; 10 µM).
With `CC(=O)c1c(NS(C)(=O)=O)c2cc(-c3ccc(Cl)cc3)c(-c3ccc(Cl)cc3Cl)nc2n(C)c1=O` the remaining binding was 96% (cell-free assay; competition with immobilised ligand; 1 µM).
For `CN(C)c1ncc(F)c(-c2cnn3ncccc23)n1`, the remaining binding was 91% (binding; 1 µM).
